Screening results deposited in PubChem BioAssay by Broad Institute.
PAX8 inh HTS = PAX8 transcriptional activity inhibition | RMG-I TPO-luciferase reporter, SteadyGlo, 24 h | inhibition, % at 12.6 µM | 360,000 tested, 1.2% active | AID 652154;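 active = mean replicate inhibition at least 60% with every replicate also reaching 60%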;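 also: luciferase light reporting Pax8 driven TPO promoter activity; plate controls were median of neutral control wells for no effect and mitoxantrone controls for full effect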
FN deposition inh = fibronectin deposition inhibition | AID 743247 | inhibition, % at 12.6 µM | 350,000 tested, 0.086% active | AH1F fibroblasts, Alexa488-fibronectin deposition fluorescence, overnight;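 active = mean inhibition across replicates of 30% or more, regardless of how many single replicates reach that level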;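 also: positive control wells lacked labelled fibronectin entirely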
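Schedule: 1 h cell adhesion before compound, then overnight fibronectin incubation; test system: AH1F fibroblast monolayer depositing Alexa488-labelled fibronectin into matrix; quantity: 10000 AH1F cells per well; probe or stimulus: fluorescent fibronectin at 24 nM final; signal: fluorescence, ex 485 nm, em 525 nm; evaluation: percent inhibition as loss of matrix-bound fibronectin fluorescence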
EWS-Fli inh = blocks EWS/Fli oncoprotein-driven transcription; AID 651661; A673 NR0B1-luciferase reporter, viability-normalised; inhibition, % at 12.6 µM; 350,000 tested, 0.67% active;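 active = mean inhibition of at least 50% after viability correction, with every replicate also passing that limit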;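 also: firefly luciferase signal divided by Alamar Blue viability fluorescence both relative to DMSO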
FGF22 binding = shifts melting point of recombinant human FGF22 | Q9HCT0 | recombinant FGF22 thermal shift, SYPRO orange fluorescence; percent of sucrose octasulfate shift, DMSO zero | activity (Tm shift, normalised), % at 9.99 µM | 340,000 tested, 1.5% active | AID 651658;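 active = mean Tm shift, scaled 0 neutral to 100 positive control, at about 1.3% or above, every replicate too, limit read from the data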
Target sequence (Q9HCT0 whole entry, looked up): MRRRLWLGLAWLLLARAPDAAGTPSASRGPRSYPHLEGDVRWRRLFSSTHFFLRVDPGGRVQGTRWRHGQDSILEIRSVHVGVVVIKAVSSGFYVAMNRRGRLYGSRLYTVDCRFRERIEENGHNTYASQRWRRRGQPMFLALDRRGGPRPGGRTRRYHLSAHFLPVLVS
PGC1a acetyl inh = lowers PGC1a acetylation signal in U2OS cells. AlphaScreen anti-acetyl-lysine; with virally co-expressed GCN5 acetyltransferase. inhibition, % at 15.6 µM. 350,000 tested, 0.17% active. AID 651687;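 active = every replicate shows inhibition of at least 40%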;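 also: 0% = neutral control wells and 100% = positive control wells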
Env fusion inh = inhibitors of HIV Env-mediated cell fusion. HeLa-JRFL Env/CEM21 cell fusion, luciferase. inhibition, % at 12.3 µM. 360,000 tested, 1.1% active;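 active = mean replicate inhibition score of at least 50 and every replicate individually at or above 50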;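 also: 0% = plate neutral controls and 100% = maraviroc near 300 nM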
The depositor's hits bear a star; [ ] = remark or other dose. An excerpt weighted towards active compounds, which were near 3.1% of everything screened.

Screening CCCOP(=O)(OCCC)C(Nc1cccc(C(F)(F)F)c1)c1ccc(C)cc1 (centres undefined) returned FN deposition inh -5.7, PGC1a acetyl inh -2.8 and Env fusion inh 80.6*.
For Cc1cc(C)n(CC(=O)NC2C(=O)N3C(C(=O)O)=C(CSc4nnc(C)s4)CSC23)n1 (centres undefined) the results were PAX8 inh HTS 9.0, FN deposition inh 3.6, EWS-Fli inh 0.5, FGF22 binding -0.3 and Env fusion inh 7.8.
For CC1=C(C(=O)OCC2CCCO2)C(c2coc3ccc(Cl)cc3c2=O)C2=C(CCCC2=O)N1 (centres undefined) the results were PAX8 inh HTS 35.1, FN deposition inh -3.8, EWS-Fli inh 8.5, FGF22 binding 0.3, PGC1a acetyl inh -11.5 and Env fusion inh 9.5.
`COc1cc(/C=C2\CCC/C(=C\c3ccc(O)c(OC)c3)C2=O)ccc1O` gave PAX8 inh HTS 35.3, FN deposition inh 10.6, EWS-Fli inh 77.1*, FGF22 binding -0.4, PGC1a acetyl inh 28.2 and Env fusion inh -9.8.
Nc1cccc(-c2cn3cccnc3n2)c1 was read as PAX8 inh HTS -17.2, FN deposition inh -13.7, EWS-Fli inh -8.2, FGF22 binding 42.9*, PGC1a acetyl inh 0.5 and Env fusion inh 14.7.
Screening C[C@H](CO)N1C[C@H](C)[C@H](CN(C)S(=O)(=O)c2cccs2)Oc2ccc(NC(=O)CCN3CCOCC3)cc2CC1=O returned PAX8 inh HTS -16.0, EWS-Fli inh 0.6, FGF22 binding -0.3, PGC1a acetyl inh -1.0 and Env fusion inh 55.5*[16.7 µM].
O=C(CCCc1ccccc1)NC1CCSC1=O (centres undefined) was read as EWS-Fli inh -19.9.
For CCN(C(=O)COC(=O)c1cc(-c2ccc(C)o2)nc2ccccc12)C1CCS(=O)(=O)C1 (centres undefined) the results were PAX8 inh HTS 2.7, EWS-Fli inh -8.3, FGF22 binding 0.1, PGC1a acetyl inh -2.4 and Env fusion inh -8.7.
For CCCC#Cc1ccc([C@@H]2[C@H](CO)N3CCCCN(S(=O)(=O)Cc4ccccc4)C[C@@H]23)cc1 the results were PAX8 inh HTS 116.6*, EWS-Fli inh 58.7*, FGF22 binding -0.5 and PGC1a acetyl inh -28.5.
Screening C[C@@H]1CN([C@@H](C)CO)C(=O)CCCn2cc(nn2)CO[C@@H]1CN(C)C(=O)c1ccc2ccn(C)c2c1 returned PAX8 inh HTS 2.5, FN deposition inh -11.8, EWS-Fli inh 1.0 and PGC1a acetyl inh 8.6.
For CCCN1C[C@H](C)[C@H](OC)CN(C)C(=O)c2cc(NC(=O)C3CCC3)ccc2OC[C@H]1C the results were PAX8 inh HTS -17.5, FN deposition inh -8.0, EWS-Fli inh 4.5, PGC1a acetyl inh 6.5 and Env fusion inh -4.5[16.7 µM].
For C=CC[n+]1c(-c2ccccc2)csc1NC(C)(C)C the results were PAX8 inh HTS 12.5, FN deposition inh -4.4, EWS-Fli inh 5.9, FGF22 binding 0.1 and Env fusion inh -135.8.
CC(C)NC(=O)N1Cc2cc(C(=O)NC3CCC3)nc(-c3cccc(-c4cccnc4)c3)c2[C@@H]1CCO was read as PAX8 inh HTS 11.4, FN deposition inh 3.1 and PGC1a acetyl inh -12.2.
For O=C(C[C@@H]1C[C@H]2c3cc(NC(=O)C4CCC4)ccc3O[C@H]2[C@H](CO)O1)NCC(F)(F)F the results were PAX8 inh HTS 2.7, FN deposition inh -6.3, EWS-Fli inh -5.8, PGC1a acetyl inh -1.8 and Env fusion inh 92.9*[16.7 µM].
Screening CNC[C@@H]1Oc2ccc(NC(=O)NC(C)C)cc2C(=O)N(C)C[C@H]1C returned FN deposition inh 3.2.
Screening COc1ccc(-c2[nH]ncc2CN(C)CC2CCCCO2)cc1F (centres undefined) returned PAX8 inh HTS -8.7, FN deposition inh 15.8, EWS-Fli inh 2.8, FGF22 binding 43.0*, PGC1a acetyl inh -8.5 and Env fusion inh -6.3.
`COc1ccc2c(C#CCCO)c(-c3ccc(S(C)(=O)=O)cc3)sc2c1` gave PAX8 inh HTS 37.3, FN deposition inh -0.9, EWS-Fli inh 1.6, FGF22 binding 44.7* and PGC1a acetyl inh -13.0.
`CNc1ccc2nnc(C(F)(F)C(F)(F)C(F)(F)F)n2n1` gave PAX8 inh HTS -2.7, FN deposition inh 0.4, EWS-Fli inh 11.2, FGF22 binding 43.1*, PGC1a acetyl inh -10.0 and Env fusion inh -2.3.
Cc1cccc(N2CCN(C(=S)Nc3ccc4nc(N5CCN(C)CC5)cc(C)c4c3)CC2)c1C was read as PAX8 inh HTS 4.9, FN deposition inh 4.2, EWS-Fli inh 56.3*, FGF22 binding 0.0, PGC1a acetyl inh -15.6 and Env fusion inh 26.4.
`Cc1cccc(COCC(CC(C)C)N2CCN(C(=O)c3ccc(C(C)(C)C)cc3)CCC2=O)c1` (centres undefined) gave PAX8 inh HTS 4.5, FN deposition inh -1.0, EWS-Fli inh 6.4, FGF22 binding -0.6, PGC1a acetyl inh 9.7 and Env fusion inh 59.8*.
For Cn1cccc1/C=C1/SC(=O)N(CC(=O)N2CCCC2)C1=O the results were PAX8 inh HTS 11.3, EWS-Fli inh -7.7, FGF22 binding 43.4* and Env fusion inh 19.7.
For Cc1cccc(COC[C@H](Cc2ccccc2)N2CCN(C(=O)c3ccc(C(F)(F)F)cc3)CCC2=O)c1 the results were PAX8 inh HTS 23.2, FN deposition inh 6.9, EWS-Fli inh -0.7, FGF22 binding 0.5 and Env fusion inh 38.8.
Cc1ccc(S(=O)(=O)N(C)C[C@@H]2OCCCC[C@@H](C)Oc3ccc(NS(=O)(=O)c4c(C)noc4C)cc3C(=O)N([C@@H](C)CO)C[C@H]2C)cc1 was read as PAX8 inh HTS 18.6, FN deposition inh -1.9, EWS-Fli inh 2.3, FGF22 binding -0.2, PGC1a acetyl inh 2.3 and Env fusion inh 5.4[16.7 µM].
`O=C(CSc1ccccc1)NCCCN1CCOCC1` gave PGC1a acetyl inh -2.4.
Screening COCC(=O)Nc1ccc2c(c1)C(=O)N(C)C[C@@H](OC)[C@@H](C)CN(Cc1cc(F)ccc1F)[C@H](C)CO2 returned PAX8 inh HTS 30.1, FN deposition inh -14.9, EWS-Fli inh 1.9, FGF22 binding -0.4, PGC1a acetyl inh 3.3 and Env fusion inh 9.5[16.7 µM].
Screening CCC(=O)Nc1sc2c(c1C(N)=O)CCN(C(C)=O)C2 returned PAX8 inh HTS -0.4, FN deposition inh 6.3, EWS-Fli inh 4.2, FGF22 binding -0.1, PGC1a acetyl inh -4.2 and Env fusion inh 21.2.
Screening Cc1ccc(OCC(=O)N/N=C2/SCC(=O)N2Cc2ccccc2)cc1 returned PAX8 inh HTS 10.7, FN deposition inh 1.1, EWS-Fli inh 15.7, FGF22 binding 0.0 and Env fusion inh -19.8.
Screening O=C(O)CSc1nnnn1C1CCCCC1 returned PAX8 inh HTS 5.7, FN deposition inh 1.1, EWS-Fli inh 1.5, FGF22 binding 43.3*, PGC1a acetyl inh -0.9 and Env fusion inh -5.8.
`C[C@H]1CN([C@@H](C)CO)C(=O)c2cccc(NC(=O)CCCCCC(=O)Nc3ccccc3N)c2O[C@@H]1CN(C)C` gave PAX8 inh HTS 15.0, FGF22 binding 0.5 and PGC1a acetyl inh -8.0.
For CCNC(=O)CC1C(=O)N(c2ccc(F)cc2)C(=O)N1Cc1ccccn1 (centres undefined) the results were FN deposition inh -6.4, PGC1a acetyl inh 7.9 and Env fusion inh -29.7.
